Entries after “also recorded” stand apart in the source; their conditions may differ.
Columns and labels:
[1] = test system: patients with advanced refractory solid tumours or non-Hodgkin's lymphoma; assay: Phase I dose escalation: safety, tolerability, DLT and adverse events; assay type: in vivo, human
[2] = Pharmacokinetic analysis of plasma AT7519 after first 1-h intravenous infusion; assay type: in vivo, human
QTc intervals = assay: ECG analysis; assay type: in vivo, human
Method in brief: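 After dose level 1, patients with QTc ⩾460 ms at baseline, congenital long QT or QT-affecting medication were excluded. 12-lead ECGs were taken immediately before and after each infusion on days 1, 4, 8 and 11 of cycle 1, with a confirmatory ECG within 48 h of any abnormality. QT was machine-recorded with Bazett correction. At 27.0 mg m−2, 24-h ambulatory ECG started immediately after the cycle 1 infusion. An independent cardiologist reviewed all tracings.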

[3] = test system: advanced solid malignancies or non-Hodgkin's lymphoma; assay: Anti-tumour activity; assay type: in vivo, human
Method in brief: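 Test compound given as a 1-h IV infusion on days 1, 4, 8 and 11 every 3 weeks, at 14.4–32.4 mg m−2. Radiological assessment was done after every two cycles. Response was graded by RECIST version 1.1. Treatment continued until progression, unacceptable toxicity or consent withdrawal.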

[4] = test system: markers of CDK activity in tumour biopsies; assay: Pharmacodynamic analysis of tumour biopsies; assay type: in vivo, human; details: three patients at RP2D, pre-dose vs 24 h after end of infusion
Method in brief: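 Tumour biopsies were taken at 27.0 mg m−2, before dosing and 24 h after the end of a 1-h IV infusion. Samples were immunostained for PCNA, phospho-NPM and Ki67. Read-out was the estimated percentage of positively stained tumour cells.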

CDK4 = details: ref Squires et al, 2009; cited from earlier work
CDK6 = details: ref Squires et al, 2009; cited from earlier work
human cancer cell lines = details: in vitro studies; ref Squires et al, 2010; cited from earlier work
[5] = test system: patients with refractory solid tumors; details: ref Mahadevan et al, 2011, cited from earlier work
[6] = 1-h intravenous infusion on days 1, 4, 8 and 11 every 3 weeks
[7] = 1-h intravenous infusion, day 1 cycle 1, 29 patients
[8] = 19 patients evaluable for efficacy
[9] = five consecutive days every 3 weeks

## O=C(NC1CCNCC1)c1n[nH]cc1NC(=O)c1c(Cl)cccc1Cl [AT7519, N-(4-piperidinyl)-4-(2,6-dichlorobenzoylamino)-1H-pyrazole-3-carboxamide]
[1]; 14.4 mg m^−2 (n=5)
  ALP elevation: No. of patients with AEs of any grade: 3 No. of patients
  AST elevation: No. of patients with AEs of any grade: 2 No. of patients
  Anaemia: No. of patients with AEs of any grade: 5 No. of patients
  Anorexia: No. of patients with AEs of any grade: 0 No. of patients
  Creatinine elevation: No. of patients with AEs of any grade: 1 No. of patients
  Diarrhoea: No. of patients with AEs of any grade: 0 No. of patients
  Fatigue: No. of patients with AEs of any grade: 0 No. of patients
  Hyperglycaemia (random): No. of patients with AEs of any grade: 0 No. of patients
  Infection without neutropenia: No. of patients with AEs of any grade: 0 No. of patients
  Lymphopenia: No. of patients with AEs of any grade: 4 No. of patients
  Mucositis: No. of patients with AEs of any grade: 0 No. of patients
  Nausea: No. of patients with AEs of any grade: 1 No. of patients
  Neutropenia: No. of patients with AEs of any grade: 0 No. of patients
  Thrombocytopenia: No. of patients with AEs of any grade: 0 No. of patients
  Vomiting: No. of patients with AEs of any grade: 1 No. of patients
[1]; 21.6 mg m^−2 (n=7)
  ALP elevation: No. of patients with AEs of any grade: 5 No. of patients
  AST elevation: No. of patients with AEs of any grade: 2 No. of patients
  Anaemia: No. of patients with AEs of any grade: 6 No. of patients
  Anorexia: No. of patients with AEs of any grade: 1 No. of patients
  Creatinine elevation: No. of patients with AEs of any grade: 1 No. of patients
  Diarrhoea: No. of patients with AEs of any grade: 2 No. of patients
  Fatigue: No. of patients with AEs of any grade: 4 No. of patients
  Hyperglycaemia (random): No. of patients with AEs of any grade: 1 No. of patients
  Infection without neutropenia: No. of patients with AEs of any grade: 1 No. of patients
  Lymphopenia: No. of patients with AEs of any grade: 5 No. of patients
  Mucositis: No. of patients with AEs of any grade: 3 No. of patients
  Nausea: No. of patients with AEs of any grade: 2 No. of patients
  Neutropenia: No. of patients with AEs of any grade: 0 No. of patients
  Thrombocytopenia: No. of patients with AEs of any grade: 1 No. of patients
  Vomiting: No. of patients with AEs of any grade: 1 No. of patients
[1]; 27.0 mg m^−2 (n=15)
  ALP elevation: No. of patients with AEs of any grade: 7 No. of patients
  AST elevation: No. of patients with AEs of any grade: 9 No. of patients
  Anaemia: No. of patients with AEs of any grade: 12 No. of patients
  Anorexia: No. of patients with AEs of any grade: 2 No. of patients
  Creatinine elevation: No. of patients with AEs of any grade: 1 No. of patients
  Diarrhoea: No. of patients with AEs of any grade: 3 No. of patients
  Fatigue: No. of patients with AEs of any grade: 10 No. of patients
  Hyperglycaemia (random): No. of patients with AEs of any grade: 9 No. of patients
  Infection without neutropenia: No. of patients with AEs of any grade: 3 No. of patients
  Lymphopenia: No. of patients with AEs of any grade: 13 No. of patients
  Mucositis: No. of patients with AEs of any grade: 11 No. of patients
  Nausea: No. of patients with AEs of any grade: 6 No. of patients
  Neutropenia: No. of patients with AEs of any grade: 4 No. of patients
  Thrombocytopenia: No. of patients with AEs of any grade: 6 No. of patients
  Vomiting: No. of patients with AEs of any grade: 4 No. of patients
[1]; 32.4 mg m^−2 (n=5)
  ALP elevation: No. of patients with AEs of any grade: 5 No. of patients
  AST elevation: No. of patients with AEs of any grade: 3 No. of patients
  Anaemia: No. of patients with AEs of any grade: 5 No. of patients
  Anorexia: No. of patients with AEs of any grade: 1 No. of patients
  Creatinine elevation: No. of patients with AEs of any grade: 2 No. of patients
  Diarrhoea: No. of patients with AEs of any grade: 0 No. of patients
  Fatigue: No. of patients with AEs of any grade: 3 No. of patients
  Hyperglycaemia (random): No. of patients with AEs of any grade: 2 No. of patients
  Infection without neutropenia: No. of patients with AEs of any grade: 2 No. of patients
  Lymphopenia: No. of patients with AEs of any grade: 5 No. of patients
  Mucositis: No. of patients with AEs of any grade: 3 No. of patients
  Nausea: No. of patients with AEs of any grade: 4 No. of patients
  Neutropenia: No. of patients with AEs of any grade: 1 No. of patients
  Thrombocytopenia: No. of patients with AEs of any grade: 2 No. of patients
  Vomiting: No. of patients with AEs of any grade: 5 No. of patients
[1]; [6]
  maximum tolerated dose: 32.4 mg m^−2
  recommended phase II dose (RP2D): 27.0 mg m^−2
[1]; all dose levels (N=32)
  ALP elevation: Any grade AE No. of patients (%): 20 (62.5) No. of patients (%)
  ALP elevation: Grade 3/4 AE No. of patients (%): 5 (15.6) No. of patients (%)
  AST elevation: Any grade AE No. of patients (%): 16 (50.0) No. of patients (%)
  AST elevation: Grade 3/4 AE No. of patients (%): 3 (9.4) No. of patients (%)
  Anaemia: Any grade AE No. of patients (%): 28 (87.5) No. of patients (%)
  Anaemia: Grade 3/4 AE No. of patients (%): 1 (3.1) No. of patients (%)
  Anorexia: Any grade AE No. of patients (%): 4 (12.5) No. of patients (%)
  Anorexia: Grade 3/4 AE No. of patients (%): 0 No. of patients (%)
  Creatinine elevation: Any grade AE No. of patients (%): 5 (15.6) No. of patients (%)
  Creatinine elevation: Grade 3/4 AE No. of patients (%): 1 (3.1) No. of patients (%)
  Diarrhoea: Any grade AE No. of patients (%): 5 (15.6) No. of patients (%)
  Diarrhoea: Grade 3/4 AE No. of patients (%): 0 No. of patients (%)
  Fatigue: Any grade AE No. of patients (%): 17 (53.1) No. of patients (%)
  Fatigue: Grade 3/4 AE No. of patients (%): 3 (9.4) No. of patients (%)
  Hyperglycaemia (random): Any grade AE No. of patients (%): 12 (37.5) No. of patients (%)
  Hyperglycaemia (random): Grade 3/4 AE No. of patients (%): 2 (6.3) No. of patients (%)
  Infection without neutropenia: Any grade AE No. of patients (%): 6 (18.8) No. of patients (%)
  Infection without neutropenia: Grade 3/4 AE No. of patients (%): 1 (3.1) No. of patients (%)
  Lymphopenia: Any grade AE No. of patients (%): 27 (84.4) No. of patients (%)
  Lymphopenia: Grade 3/4 AE No. of patients (%): 12 (37.5) No. of patients (%)
  Mucositis: Any grade AE No. of patients (%): 17 (53.1) No. of patients (%)
  Mucositis: Grade 3/4 AE No. of patients (%): 3 (9.4) No. of patients (%)
  Nausea: Grade 3/4 AE No. of patients (%): 0 No. of patients (%)
  Neutropenia: Any grade AE No. of patients (%): 5 (15.6) No. of patients (%)
  Neutropenia: Grade 3/4 AE No. of patients (%): 1 (3.1) No. of patients (%)
  Thrombocytopenia: Any grade AE No. of patients (%): 9 (28.1) No. of patients (%)
  Thrombocytopenia: Grade 3/4 AE No. of patients (%): 0 No. of patients (%)
  Vomiting: Any grade AE No. of patients (%): 11 (34.4) No. of patients (%)
  Vomiting: Grade 3/4 AE No. of patients (%): 0 No. of patients (%)
[1]; any grade, all dose levels
  patients with anaemia: 87.5%
  patients with fatigue: 53.1%
  patients with lymphopenia: 84.4%
  patients with mucositis: 53.1%
  patients with nausea: 31.7%
  patients with vomiting: 34.4%
[1]; dose level 14.4 mg m^−2, 5 patients treated, days 1, 4, 8, 11 every 3 weeks
  No. of patients with DLT: No DLTs and none
[1]; grade 3, all dose levels
  patients experienced grade 3 fatigue and mucositis: < 10%
[1]; grade 3 or 4, all dose levels
  grade 3 or 4 elevation of alkaline phosphatase: 15.6%
  grade 3 or 4 elevation of aspartate transaminase: 9.4%
  patients developing grade 3 or 4 lymphopenia: 37.5%
  patients with grade 3 or 4 fatigue and mucositis: 9%
[2]; [7]
  plasma clearance: 0.28±0.26 l min^−1 m^−2
  volume of distribution: 289±218 l m^−2
[2]; 14.4 to 32.4 mg m^−2
  dose dependence of Cmax and plasma exposures: apparent dose proportional increase; also recorded: linear pharmacokinetics
[2]; human, plasma, intravenous, 27 mg
  Cmax: 591 ± 358 ng/mL
[2]; human, plasma, iv
  half-life: 786 ± 240 min
QTc intervals; among the 24 patients with baseline QTc ⩽450 ms
  patients with transient QTc increases: 10 patients
QTc intervals; serial ECGs, 24-h ambulatory ECG in five patients at the RP2D level
  QTc prolongation: no clinically significant QTc prolongations
[3]; [8]
  complete or partial response: no complete or partial response; also recorded: no partial response
  patients with progressive disease as best response: nine
[3]; one patient with metastatic rectal cancer, 10 cycles
  duration of durable stable disease in one patient: 11.1 months
[3]; ten patients with stable disease
  median duration of stable disease: 3.3 months
[4]
  changes in proliferating cell nuclear antigen, pNPM and Ki67: no consistent changes
CDK4
  IC50: 100 nM
CDK6
  IC50: 170 nM
Human cancer cell lines
  concentrations at which anti-cancer activities were observed: above 100 ng ml^−1
[5]; [9]
  dose at which one patient death from QTc prolongation was reported: 34 mg m^−2 per day
  minimal effective biological dose: 28.8 mg m^−2 per day
[5]; × 5 days
  dose at which dose-limiting toxicity (DLT) was initially seen: 14.4 mg m^−2 per day
